Series [1] is described as follows: Aqueous solubility of the compound at pH 6.8. The series is classed as physicochemical.
Series [2] relates to Plasma. Nature of the series: (§1) AUC in Brown Norway rat plasma administered topically after 3 hrs. Format: ADME, cell-free. The following applies: topical_or_ocular, 3 h, BLD = below limit of detection. Also on record: time < 3 hr; concentration or dose not given beside the values. An outline of the steps: (§2)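 Adult male Brown Norway rats (200−250 g) received a single topical 4 μL dose of 0.1% solution to each eye (5% cremaphor EL, 0.78% NaCl, 0.1% Na3PO4 in sterile water, pH 6.8). Composite design, three animals per group, sampled at 0.25, 1 and 3 h. Plasma taken by cardiac puncture. Eyes enucleated and PBS-rinsed, tissues dissected and homogenized. Parent drug measured by LC/MS/MS. AUC over 0−3 h.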

Series [3] concerns Iris and ciliary body (Rattus norvegicus). Nature of the series: AUC in Brown Norway rat iris and ciliary body administered topically after 3 hrs. The following applies: in vivo, topical_or_ocular, BLD = below limit of detection.
Series [4] in a line: AUC in Brown Norway rat iris and ciliary body administered topically after 3 hrs. Details: time < 3 hr; concentration or dose not given beside the values; call rule not given here. The following applies: topical or ocular. Format: ADME, tissue-based. The method, boiled down:
as §2

Series [5] in a line: as §1. The series is classed as ADME, cell-free. Details: time < 3 hr; concentration or dose not given beside the values. The following applies: Brown Norway, topical or ocular. An outline of the steps: as §2
Series [6] is described as follows: Tmax in Brown Norway rat aqueous humor administered topically. Format: ADME, tissue-based, Aqueous humor of eyeball. The following applies: topical or ocular. The method, boiled down:
(§3)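 Male Brown Norway rats, 200−250 g, dosed once topically with 4 μL of a 0.02% clinical formulation per eye. Composite design with 3 animals per time point. Cornea, aqueous humor, iris/ciliary body and plasma collected at 0 (untreated), 0.083, 0.25, 0.5, 1, 3, 6 and 24 h. Eyes rinsed in PBS after enucleation.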

The nature of series [7]: Cmax in Brown Norway rat aqueous humor administered topically. Format: ADME, tissue-based, Aqueous humor of eyeball. The following applies: topical or ocular. The method, boiled down:
as §3

A short description of series [8]: Cmax in Brown Norway rat cornea administered topically. The following applies: topical or ocular. Format: ADME, tissue-based. An outline of the steps:
as §3

Series [9] in a line: Tmax in Brown Norway rat cornea administered topically. The series is classed as ADME, tissue-based. The following applies: topical or ocular. The method, boiled down:
as §3

Series [10] in a line: Drug uptake in Brown Norway rat iris administered topically after 1 hr. Format: ADME, tissue-based. The following applies: in vivo, topical_or_ocular. The method, boiled down: (§4)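 Abbreviated ocular PK in male Brown Norway rats, 200−250 g. Single topical 4 μL dose per eye of 0.1% solution in 5% cremaphor EL, 0.78% NaCl, 0.1% Na3PO4, water, pH 6.8. Three animals per group, sampled at 0.25, 1 and 3 h. Tissues homogenized in PBS with 10% acetonitrile.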

Series [11] is described as follows: Drug uptake in Brown Norway rat ciliary body administered topically after 1 hr. The series is classed as ADME, tissue-based. The following applies: in vivo, topical_or_ocular. The method, boiled down: as §4
Series [12] can be described thus: Drug uptake in Brown Norway rat iris administered topically after 3 hrs. Format: ADME, tissue-based. The following applies: in vivo, topical_or_ocular. The method, boiled down:
as §4

Series [13] concerns Plasma. Nature of the series: Drug uptake in Brown Norway rat plasma administered topically after 3 hrs. Format: ADME, cell-free. The following applies: topical_or_ocular. An outline of the steps: as §4
The nature of series [14]: Cmax in Brown Norway rat plasma administered topically. The series is classed as ADME, cell-free. The following applies: topical or ocular. An outline of the steps:
as §3

Series [15] can be described thus: AUC (0 to last) in Brown Norway rat aqueous humor administered topically. Format: ADME. Details: time 0 - last. The following applies: topical or ocular. An outline of the steps:
as §3

Series [16] in a line: Cmax in Brown Norway rat iris administered topically. The series is classed as ADME, tissue-based. The following applies: topical or ocular. The method, boiled down:
as §3

Series [17] is described as follows: Drug uptake in Brown Norway rat ciliary body administered topically after 3 hrs. Format: ADME, tissue-based. The following applies: in vivo, topical_or_ocular. The method, boiled down: as §4
Series [18] in a line: Tmax in Brown Norway rat iris administered topically. The series is classed as ADME, tissue-based. The following applies: topical or ocular. The method, boiled down:
as §3

Series [19] deals with Cannabinoid receptor 2 (Homo sapiens, UniProt P34972). Description: Agonist activity at CB2 receptor (unknown origin).
Series [20] in a line: Tmax in Brown Norway rat plasma administered topically. The series is classed as ADME, cell-free. The following applies: topical or ocular. The method, boiled down: as §3
Series [21] concerns the target Cannabinoid receptor 1 (Homo sapiens, UniProt P21554). Description: Agonist activity at CB1 receptor (unknown origin).
The nature of series [22]: AUC (0 to last) in Brown Norway rat cornea administered topically. Format: ADME, tissue-based. Details: time 0 - last. The following applies: topical or ocular. An outline of the steps: as §3
The nature of series [23]: Drug uptake in Brown Norway rat aqueous humor administered topically after 3 hrs. The following applies: in vivo, topical_or_ocular. The series is classed as ADME, tissue-based, Aqueous humor of eyeball. An outline of the steps: as §4
Series [24] can be described thus: Drug uptake in Brown Norway rat cornea administered topically after 3 hrs. The series is classed as ADME, tissue-based. The following applies: in vivo, topical_or_ocular. An outline of the steps: as §4

Converted amounts (≈) assume the structure as drawn.

Cannabinoid receptor 2, sequence (P34972 whole entry): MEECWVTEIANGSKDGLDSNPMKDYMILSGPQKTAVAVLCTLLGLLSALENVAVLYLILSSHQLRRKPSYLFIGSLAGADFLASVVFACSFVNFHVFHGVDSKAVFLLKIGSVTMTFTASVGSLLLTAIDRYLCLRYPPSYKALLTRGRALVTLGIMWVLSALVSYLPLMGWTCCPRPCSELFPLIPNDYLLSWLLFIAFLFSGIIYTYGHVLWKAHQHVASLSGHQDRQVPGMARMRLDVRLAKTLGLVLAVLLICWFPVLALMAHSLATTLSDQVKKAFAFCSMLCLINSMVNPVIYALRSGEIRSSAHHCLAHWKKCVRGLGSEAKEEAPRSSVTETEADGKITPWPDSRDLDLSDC
Cannabinoid receptor 1, sequence (P21554 whole entry): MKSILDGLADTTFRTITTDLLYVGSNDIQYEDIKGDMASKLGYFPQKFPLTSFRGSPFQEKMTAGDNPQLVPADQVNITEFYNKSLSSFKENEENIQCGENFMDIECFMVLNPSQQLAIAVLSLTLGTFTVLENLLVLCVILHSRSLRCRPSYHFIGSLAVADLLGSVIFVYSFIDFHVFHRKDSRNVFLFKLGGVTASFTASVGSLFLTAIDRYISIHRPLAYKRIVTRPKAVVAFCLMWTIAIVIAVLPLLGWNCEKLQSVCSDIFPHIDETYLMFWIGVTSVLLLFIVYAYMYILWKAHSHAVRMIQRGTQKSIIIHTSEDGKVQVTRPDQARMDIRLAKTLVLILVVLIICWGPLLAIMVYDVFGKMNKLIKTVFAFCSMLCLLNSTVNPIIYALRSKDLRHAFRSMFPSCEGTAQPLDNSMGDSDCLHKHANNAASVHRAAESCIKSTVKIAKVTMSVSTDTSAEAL

With `CCOC(=O)c1c(C)cc2nc(COC(=O)NCCOC(=O)[C@@H](NC(=O)[C@H](N)C(C)C)C(C)C)n(-c3ccccc3S(=O)(=O)NC)c(=O)c2c1C`, in [1] (buffer), the solubility result is “soluble”.

For the compound `CCOC(=O)c1c(C)cc2nc(COC(=O)NCCOC(=O)CCN)n(-c3ccccc3S(=O)(=O)NC)c(=O)c2c1C`, the solubility entry in series [1] (buffer) is “soluble”. Further, the exposure (AUC) entry in series [2] and in series [3] was “BLD” each time.

In series [4], `CCOC(=O)c1c(C)cc2nc(COC(=O)NCCOC(=O)CN3CCCCC3)n(-c3ccccc3S(=O)(=O)NC)c(=O)c2c1C` showed an area under the curve (AUC) at 3 h of 0.321 µM·h. For the same compound, in series [1] (buffer), the solubility entry is “soluble”. Also, the AUC result in [2] is “BLD”.

On to `CCOC(=O)c1c(C)cc2nc(COC(=O)NCCOC(=O)CN)n(-c3ccccc3S(=O)(=O)NC)c(=O)c2c1C`, for which the AUC at 3 h in series [4] was found to be 0.0174 µM·h; in series [5], 0.0039 µM·h. Also, the solubility entry in series [1] (buffer) is on record as “soluble”.

Turning to `CCOC(=O)c1c(C)cc2nc(COC(=O)NCCOP(=O)(O)O)n(-c3ccccc3S(=O)(=O)NC)c(=O)c2c1C`, the area under the curve (AUC) at 3 h came to 0.017 µM·h in series [4] and 0.01 µM·h in series [5]. Besides, the solubility result in [1] (buffer) is given as “soluble”.

`CCOC(=O)c1c(C)cc2nc(COC(=O)NCCOC(=O)C3CCCCN3)n(-c3ccccc3S(=O)(=O)NC)c(=O)c2c1C` (stereo not drawn): the AUC at 3 h came out at 0.0367 µM·h in series [4] and 0.0118 µM·h in series [5]. Further, the solubility entry in series [1] (buffer) is “soluble”.

For `CCOC(=O)c1c(C)cc2nc(COC(=O)NCCOC(=O)[C@H](N)c3ccccc3Cl)n(-c3ccccc3S(=O)(=O)NC)c(=O)c2c1C`, the solubility result in [1] (buffer) is recorded as “soluble”. The area under the curve (AUC) at 3 h in series [5] amounted to 0.0036 µM·h. Moreover, the exposure (AUC) result in series [3] is listed as “BLD”.

`CCOC(=O)c1c(C)cc2nc(COC(=O)NCCOC(=O)c3cn4ccccc4n3)n(-c3ccccc3S(=O)(=O)NC)c(=O)c2c1C`: the solubility result in [1] (buffer) is “soluble”. The exposure (AUC) result in [2] and in series [3] was “BLD” in each case.

Regarding `CCOC(=O)c1c(C)cc2nc(COC(=O)NCCOC(=O)[C@@H](N)C(C)C)n(-c3ccccc3S(=O)(=O)NC)c(=O)c2c1C`, the AUC at 3 h amounted to 0.04 µM·h in series [4] and 0.02 µM·h in [5]. For the same compound, in series [1] (buffer), the solubility result is reported as “soluble”.

In the case of `CCOC(=O)c1c(C)cc2nc(COC(=O)NCCOC(=O)c3cccnc3)n(-c3ccccc3S(=O)(=O)NC)c(=O)c2c1C`, in series [4], the area under the curve (AUC) at 3 h came out at 0.213 µM·h. Moreover, in series [1] (buffer), the solubility entry is “soluble”. The AUC result in series [2] is on record as “BLD”.

`CCOC(=O)c1c(C)cc2nc(COC(=O)NCCO)n(-c3ccccc3S(=O)(=O)NC)c(=O)c2c1C` [SAD448]: the time of peak concentration (Tmax) in series [6], in series [9], in series [18] and in series [20] was 4.98 min throughout. Moreover, the Cmax in series [7] stood at 82 nM; in series [8] it was 50 nM; in [14], 9 nM; in series [16], 18 nM. The solubility in series [1] (aqueous medium, read-out: solubility) was found to be 340 µM (≈ 181 µg/mL). Besides, the Drug uptake result in series [10], in series [11], in series [12], in series [13], in [17] and in series [23] was “Not Active” each time. The Drug uptake result in [24] is on record as “Not Active”. The same compound had an exposure (AUC) at 3 h in [5] of 0.014 µM·h. Further, in [3], the exposure (AUC) entry is recorded as “BLD”. Further, the AUC(0-t) is 0.05 µM·h in series [15] and 0.043 µM·h in series [22]. The IC50 in series [19] came to 3.5 nM; in series [21], 94 nM.

The compound `CCOC(=O)c1c(C)cc2nc(COC(=O)NCCOC(=O)[C@H](NC(=O)[C@@H](N)C(C)C)C(C)C)n(-c3ccccc3S(=O)(=O)NC)c(=O)c2c1C` had an AUC at 3 h in [4] of 0.104 µM·h. Moreover, the solubility result in series [1] (buffer) is listed as “soluble”. For the same compound, the AUC entry in series [2] is “BLD”.

The solubility is the dissolved amount per volume that the medium holds. As a reminder, the AUC is concentration integrated over time. What is called Tmax is the time at which the peak concentration occurs. One may read the Cmax as the highest concentration seen after dosing. A word on the AUC(0-t): it is the area under the concentration-time curve up to a stated or last time point. In general, IC50 refers to the point on the concentration scale where inhibition reaches its midpoint.

Values taken from ChEMBL document CHEMBL2396634, “An effective prodrug strategy to selectively enhance ocular exposure of a cannabinoid receptor (CB1/2) agonist” (J Med Chem, 2013).
